Experimental data taken from ChEMBL document CHEMBL1133751, “Design, synthesis, and biological evaluation of tricyclic nucleosides (dimensional probes) as analogues of certain antiviral polyhalogenated benzimidazole ribonucleosides” (J Med Chem, 2000).

Legend:
[1] = test system: HFF; test: Antiviral activity against towne strain HCMV was determined by plaque reduction assay in duplicate wells using HFF cells; format: functional, cell-based; details: Homo sapiens
Summary of the method: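 HFF monolayers in 24-well dishes infected with about 100 PFU Towne HCMV (plaque-purified isolate P0) per cm2. Compounds in growth medium added to duplicate wells at 4–8 concentrations. Plaques scored. IC50 from linear regression of percent inhibition against log drug concentration.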

[2] = test system: HFF; test: Visual cytotoxicity against stationary human foreskin fibroblasts (HFF) cells at the time of HCMV plaque enumeration; format: functional, cell-based
Summary of the method: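 Stationary HFF monolayers in the uninfected wells of the HCMV plaque assay inspected microscopically for cytotoxicity. Compounds in growth medium at 4–8 concentrations. IC50 from linear regression of percent inhibition against log concentration.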

[3] = Compound was tested for the inhibition of KB cell growth in quadruplicate wells; format: functional, cell-based; details: Homo sapiens
Summary of the method: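 KB cells grown through two population doublings with compound in quadruplicate wells. Growth quantified by crystal violet staining and spectrophotometric reading of eluted dye. IC50 from linear regression of percent inhibition against log concentration.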

[4] = test system: HFF; test: Antiviral activity against towne strain HCMV was determined by yield reduction assay in duplicate wells using HFF cells; format: functional; details: Homo sapiens
Summary of the method: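 HFF cells plated in 96-well dishes and incubated overnight. Inoculated with Towne HCMV at MOI 0.5–1 PFU/cell, then drug added, in duplicate wells. Progeny virus yield measured. IC90 from the linear portion of log–log regression of yield versus drug concentration.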

[5] = test system: Human alphaherpesvirus 1; test: Antiviral activity against HSV-1 (herpes simplex virus), determined by ELISA in quadruplicate wells using BSC-1 cells; format: functional, organism-based; details: Human alphaherpesvirus 1, BSC-1
Summary of the method: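 KOS strain HSV-1 at 100 PFU/well added with selected drug concentrations in quadruplicate to 96-well dishes seeded with 10 000 BSC-1 cells/well and incubated overnight. Virus detected by ELISA. IC50 from linear regression of percent inhibition vs log concentration. Average of 2–3 separate experiments.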

Row | Structure (SMILES) | IC50 [1] [µM] | IC50 [2] [µM] | IC50 [3] [µM] | IC90 [4] [µM] | IC50 [5] [µM]
1 | OC[C@H]1OC(n2c(Cl)nc3nc4cc(Cl)c(Cl)cc4cc32)[C@H](O)[C@@H]1O (stereo partly specified) | 2 | 21 | 11 | 45 | 70
2 | OC[C@H]1OC(n2c(SCc3ccccc3)nc3nc4cc(Cl)c(Cl)cc4cc32)[C@H](O)[C@@H]1O (stereo partly specified) | 4.2 | 20 | 40 | – | > 100
3 | OC[C@H]1OC(n2c(NC3CC3)nc3cc4cc(Cl)c(Cl)cc4cc32)[C@H](O)[C@@H]1O (stereo partly specified) | 32 | 32 | 55 | – | 80
4 | OC[C@H]1OC(n2cnc3cc4cc(Cl)c(Cl)cc4cc32)[C@H](O)[C@@H]1O (stereo partly specified) | > 100 | > 100 | > 100 | 17 | > 100
5 | CC(C)Nc1nc2cc3cc(Cl)c(Cl)cc3nc2n1C1O[C@H](CO)[C@@H](O)[C@H]1O (stereo partly specified) | 32 | 32 | 90 | – | > 100
6 | CC(C)Nc1nc2nc3cc(Cl)c(Cl)cc3cc2n1C1O[C@H](CO)[C@@H](O)[C@H]1O (stereo partly specified) | 32 | 100 | 90 | – | > 100
7 | OC[C@H]1OC(n2cnc3nc4cc(Cl)c(Cl)cc4cc32)[C@H](O)[C@@H]1O (stereo partly specified) | > 100 | > 100 | 85 | 85 | > 100
8 | OC[C@H]1OC(n2c(SCc3ccccc3)nc3cc4cc(Cl)c(Cl)cc4cc32)[C@H](O)[C@@H]1O (stereo partly specified) | > 100 | > 100 | > 100 | – | > 100
9 | OC[C@H]1O[C@@H](n2c(Cl)nc3cc(Cl)c(Cl)cc32)[C@H](O)[C@@H]1O | 2.9 | – | 210 | 1.4 | –
10 | OC[C@H]1OC(n2c(NC3CC3)nc3nc4cc(Cl)c(Cl)cc4nc32)[C@H](O)[C@@H]1O (stereo partly specified) | 32 | > 100 | 90 | – | > 100
11 | OC[C@H]1OC(n2c(SCc3ccccc3)nc3cc4cc(Cl)c(Cl)cc4nc32)[C@H](O)[C@@H]1O (stereo partly specified) | > 10 | > 10 | > 100 | – | > 100
12 | CC(C)Nc1nc2cc3cc(Cl)c(Cl)cc3cc2n1C1O[C@H](CO)[C@@H](O)[C@H]1O (stereo partly specified) | 32 | 32 | 146 | – | 80
13 | OC[C@H]1OC(n2c(Cl)nc3cc4cc(Cl)c(Cl)cc4cc32)[C@H](O)[C@@H]1O (stereo partly specified) | 2 | 3.2 | 19 | 2.3 | 26
14 | CC(C)Nc1nc2nc3cc(Cl)c(Cl)cc3nc2n1C1O[C@H](CO)[C@@H](O)[C@H]1O (stereo partly specified) | 32 | 100 | 70 | – | 100
15 | OC[C@H]1OC(n2c(SCc3ccccc3)nc3nc4cc(Cl)c(Cl)cc4nc32)[C@H](O)[C@@H]1O (stereo partly specified) | 4.2 | 20 | 20 | – | 30
16 | OC[C@H]1OC(n2c(NC3CC3)nc3nc4cc(Cl)c(Cl)cc4cc32)[C@H](O)[C@@H]1O (stereo partly specified) | > 100 | > 100 | > 100 | – | > 100
17 | OC[C@H]1OC(n2cnc3nc4cc(Cl)c(Cl)cc4nc32)[C@H](O)[C@@H]1O (stereo partly specified) | 32 | 45 | > 100 | – | > 100
18 | OC[C@H]1OC(n2c(Cl)nc3cc4cc(Cl)c(Cl)cc4nc32)[C@H](O)[C@@H]1O (stereo partly specified) | 18 | 18 | 8 | 9.2 | 90
19 | OC[C@H]1OC(n2cnc3cc4cc(Cl)c(Cl)cc4nc32)[C@H](O)[C@@H]1O (stereo partly specified) | > 10 | > 10 | > 100 | – | > 100
20 | Nc1nc2c(ncn2COC(CO)CO)c(=O)[nH]1 [GANCICLOVIR] | – | > 100 | > 100 | 1.6 | –
21 | OC[C@H]1OC(n2c(NC3CC3)nc3cc4cc(Cl)c(Cl)cc4nc32)[C@H](O)[C@@H]1O (stereo partly specified) | > 100 | > 100 | 100 | – | > 100
22 | OC[C@H]1O[C@@H](n2cnc3cc(Cl)c(Cl)cc32)[C@H](O)[C@@H]1O [DICHLORORIBOBENZIMIDAZOLE] | 42 | – | 36 | 19 | 30
